The test system of data set [1] is Nakaseomyces glabratus. The data set is described as follows: Antifungal activity against Candida glabrata 513 assessed as complete growth inhibition after 24 hrs by CLSI end point method. The data set is classed as functional. The settings on record: Nakaseomyces glabratus, 513, 24 h. In short, it runs like this:
(§1)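 Two end points were read against the drug-free control well: partial growth inhibition (the CLSI end point) and complete inhibition. Run in duplicate on four separate occasions; the value is the mean. Drug stock was made in DMSO and diluted in 0.9% NaCl.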

In data set [2] the test system is Nakaseomyces glabratus. As to the kind of experiment: Antifungal activity against Candida glabrata after 24 hrs by broth microdilution method. The class given is functional. In short, it runs like this: as §1
Data set [3] deals with Nakaseomyces glabratus. As to the kind of experiment: Antifungal activity against Candida glabrata 5376 infected in neutropenic ICR/Swiss mouse candidiasis model assessed as dose required to maintain […] of 3.71 +/- 0.21 log10CFU per kidney administered intraperitoneally every 24 hrs up to 4 days measured per 96 hrs.
For data set [4], the system named is Nakaseomyces glabratus. As to the kind of experiment: Antifungal activity against Candida glabrata 570 assessed as partial growth inhibition after 24 hrs by CLSI end point method. The class given is functional. The settings on record: Nakaseomyces glabratus, 570, 24 h. In a few lines: as §1
Data set [5] deals with Nakaseomyces glabratus. As to the kind of experiment: Antifungal activity against Candida glabrata 34341 assessed as complete growth inhibition after 24 hrs by CLSI end point method. The data set is classed as functional. The settings on record: Nakaseomyces glabratus, 34341, 24 h. In a few lines:
as §1

Data set [6] concerns Candida albicans. The data set is described as follows: Antifungal activity against Candida albicans 98-17 infected in neutropenic ICR/Swiss mouse candidiasis model assessed as fungal count per kidney administered 2 hrs postinfection measured up to 48 hrs. The data set is classed as functional. In short, it runs like this: (§2)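 Untreated neutropenic mice infected via the tail vein (inoculum about 6.1 log10 CFU/ml, 0.1 ml). Growth is the rise in kidney CFU over 48 h. Kidneys were homogenised, serially diluted 1:10 and plated on SDA for 24 h at 35°C. Mean of three mice.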

For data set [7], the system named is Candida albicans. As to the kind of experiment: Antifungal activity against Candida albicans 98-210 infected in neutropenic ICR/Swiss mouse candidiasis model assessed as fungal count per kidney administered 2 hrs postinfection measured up to 48 hrs. The class given is functional. In a few lines:
as §2

Data set [8] has as its system Candida albicans. The data set is described as follows: Antifungal activity against Candida albicans K-1 infected in neutropenic ICR/Swiss mouse candidiasis model assessed as prolongation of fungal growth suppression at 20 mg/kg, ip administered 2 hrs postinfection as single dose by time-kill assay. Conditions: route intraperitoneal. The data set is classed as functional. In a few lines: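 Single ip dose (20, 5 or 1.25 mg/kg) given 2 h after iv infection of neutropenic mice with K-1. Three treated and three control mice were sampled at intervals over 96 h for kidney CFU. PAFE is the time for treated burden to rise 1 log10 after serum levels fall below MIC, minus the same time in controls. Free drug was taken as 1%.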

Data set [9] has as its system Candida albicans. The data set is described as follows: Antifungal activity against Candida albicans 580 infected in neutropenic ICR/Swiss mouse candidiasis model assessed as fungal count per kidney administered 2 hrs postinfection measured up to 48 hrs. The class given is functional. In short, it runs like this: as §2
Data set [10] deals with Candida albicans. The data set is described as follows: Antifungal activity against Candida albicans K-1 infected in neutropenic ICR/Swiss mouse candidiasis model assessed as dose required for 1-log10 reduction in […] per kidney administered intraperitoneally every 48 hrs up to 4 days measured per 96 hrs. The data set is classed as functional. In a few lines:
(§3)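 Neutropenic mice were infected iv with C. albicans K-1 2 h before therapy. Total doses of 1.25, 5, 20, 80 and 320 mg/kg/96 h were split into 1, 2, 4 or 6 ip doses (q96h, q48h, q24h, q16h), three mice per regimen. Effect is the log10 CFU/kidney relative to untreated controls at 96 h. Static and 1-log doses were taken from a Hill model fit.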

Data set [11] deals with Candida albicans. As to the kind of experiment: Antifungal activity against Candida albicans 98-210 infected in neutropenic ICR/Swiss mouse candidiasis model assessed as dose required for 1-log10 reduction in […] per kidney administered intraperitoneally every 24 hrs up to 4 days measured per 24 hrs. The data set is classed as functional. In a few lines: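 Neutropenic mice (cyclophosphamide sc on days −4, −1 and +2) were infected iv 2 h before therapy. Five total doses from 0.078 to 20 mg/kg/24 h were given ip q24h for 4 days, three mice per regimen. Kidney CFU were measured at the end of therapy. Static and 1-log-kill doses were derived from a Hill sigmoid dose-effect fit.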

Data set [12] relates to Nakaseomyces glabratus. The data set is described as follows: Antifungal activity against Candida glabrata 5376 infected in neutropenic ICR/Swiss mouse candidiasis model assessed as dose required to maintain […] of 3.71 +/- 0.21 log10CFU per kidney administered intraperitoneally every 48 hrs up to 4 days measured per 96 hrs.
The subject of data set [13] is Candida albicans. The data set is described as follows: Antifungal activity against Candida albicans K-1 infected in neutropenic ICR/Swiss mouse candidiasis model assessed as […] burden per kidney administered intraperitoneally every 16 hrs up to 4 days measured per 96 hrs. The data set is classed as functional. Conditions: K-1, Kidney, ip. In short, it runs like this: as §3

Data set [14] has as its system Nakaseomyces glabratus. The data set is described as follows: Antifungal activity against Candida glabrata 34341 infected in neutropenic ICR/Swiss mouse candidiasis model assessed as fungal count per kidney administered 2 hrs postinfection measured up to 48 hrs. The data set is classed as functional. In a few lines: (§4)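 Female ICR/Swiss mice (23–27 g) made neutropenic with cyclophosphamide s.c. (150 mg/kg day −4, 100 mg/kg day −1, 100 mg/kg day +2). Infected by tail vein with 0.1 ml inoculum (~6.1 log10 CFU/ml). Kidneys of untreated mice were homogenised and plated on SDA for 24 h at 35°C. Growth over 48 h is given as log10 CFU/kidney.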

Data set [15] is described as follows: Elimination half life in serum of neutropenic ICR/Swiss mouse candidiasis model at 80 mg/kg, ip by reverse-phase high-pressure liquid chromatography. The data set is classed as ADME, organism-based. Further details: dose 80 mg/kg, route intraperitoneal. The settings on record: read-out: beta t1/2 (converted). In short, it runs like this: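 Infected neutropenic ICR/Swiss mice given single ip doses (5, 20 or 80 mg/kg; 0.2 ml); serum from three isoflurane-anaesthetised mice at 1, 4, 8, 12, 24 and 48 h, stored at −80°C, assayed by reverse-phase HPLC with fluorescence detection, loratadine internal standard, linear 10–50,000 ng/ml. Noncompartmental analysis; half-life by nonlinear least squares.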

Data set [16] deals with Candida albicans. The data set is described as follows: Antifungal activity against Candida albicans K-1 infected in neutropenic ICR/Swiss mouse candidiasis model assessed as prolongation of fungal growth suppression at 1.25 mg/kg, ip administered 2 hrs postinfection as single dose by time-kill assay. The settings on record: route intraperitoneal. The data set is classed as functional. In short, it runs like this: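 Single ip dose of 1.25, 5 or 20 mg/kg given 2 h after iv infection of neutropenic mice. Groups of 3 treated and 3 control mice sampled at 1–24 h intervals over 96 h. Kidney homogenates plated on SDA, 24 h at 35°C. PAFE = time for treated burden to rise 1 log10 CFU/kidney after serum level fell below MIC, minus the same time in controls.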

Data set [17] concerns Nakaseomyces glabratus. As to the kind of experiment: Antifungal activity against Candida glabrata 5376 infected in neutropenic ICR/Swiss mouse candidiasis model assessed as fungal count per kidney administered 2 hrs postinfection measured up to 48 hrs. The data set is classed as functional. In a few lines:
as §4

For data set [18], the system named is Nakaseomyces glabratus. The data set is described as follows: Antifungal activity against Candida glabrata 32930 infected in neutropenic ICR/Swiss mouse candidiasis model assessed as dose required to maintain […] of 1.83 +/- 0.54 log10CFU per kidney administered intraperitoneally every 24 hrs up to 4 days measured per 24 hrs. The data set is classed as functional.

The subject of data set [19] is Candida albicans. The data set is described as follows: Antifungal activity against Candida albicans 98-210 assessed as partial growth inhibition after 24 hrs by CLSI end point method. The class given is functional. Conditions: 98-210, 24 h. In a few lines: (§5)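 CLSI M27-A2 broth dilution. Two end points read against the drug-free control well: partial inhibition (CLSI end point) and complete inhibition. Run in duplicate on four separate occasions; value is the mean. Drug stock in DMSO, diluted in 0.9% NaCl.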

Data set [20] relates to Nakaseomyces glabratus. As to the kind of experiment: Antifungal activity against Candida glabrata 33609 assessed as partial growth inhibition after 24 hrs by CLSI end point method. Conditions: Nakaseomyces glabratus, 33609, 24 h. The class given is functional. In short, it runs like this: as §5
The test system of data set [21] is Nakaseomyces glabratus. The data set is described as follows: Antifungal activity against Candida glabrata 34341 assessed as partial growth inhibition after 24 hrs by CLSI end point method. The data set is classed as functional. The settings on record: Nakaseomyces glabratus, 34341, 24 h. In short, it runs like this: as §1

Values after ≈ are worked out from the molar mass of the structure shown. Starred links: 1 amine or outer side, 2 acyl side, 3 side chain; linkers in the order of their positions; H or OH if unused. Positions of bridges follow the written chain, without caps; N, C: chain ends. Non-standard residues stand in square brackets, D forms with d. Residues, ends and D or L forms follow the SMILES beside them. *: point of attachment. pTerphenylCO(4''-OnC5H11) = CCCCCOc1ccc(-c2ccc(-c3ccc(C(=O)*)cc3)cc2)cc1; Orn(4R-OH,5R-OH) = O=C([C@H](C[C@@H](O)[C@@H](O)N[*:3])N[*:1])[*:2]; hTyr(3S-OH,4S-OH) = N[C@H](C(=O)O)[C@H](O)[C@@H](O)c1ccc(O)cc1; Pro(3S-OH,4S-Me) = C[C@H]1CN[C@H](C(=O)O)[C@H]1O; Hyp = O=C(O)[C@@H]1C[C@@H](O)CN1

In the case of `CCCCCOc1ccc(-c2ccc(-c3ccc(C(=O)N[C@H]4C[C@@H](O)[C@@H](O)NC(=O)[C@@H]5[C@@H](O)[C@@H](C)CN5C(=O)[C@H]([C@@H](C)O)NC(=O)[C@H]([C@H](O)[C@@H](O)c5ccc(O)cc5)NC(=O)[C@@H]5C[C@@H](O)CN5C(=O)[C@H]([C@@H](C)O)NC4=O)cc3)cc2)cc1` [ANIDULAFUNGIN] ({pTerphenylCO(4''-OnC5H11)}-[Orn(4R-OH,5R-OH)]T[Hyp][hTyr(3S-OH,4S-OH)]T[Pro(3S-OH,4S-Me)]; lactam 1-C), the MIC in the data set with Nakaseomyces glabratus [1] is 0.12 µg/mL (≈ 0.105 µM); in the data set on Nakaseomyces glabratus [4] it was 0.03 µg/mL (≈ 0.0263 µM); with Nakaseomyces glabratus [5], 1 µg/mL (≈ 0.877 µM); in the data set on Candida albicans [19], 0.015 µg/mL (≈ 0.0132 µM); in the data set with Nakaseomyces glabratus [20], 0.03 µg/mL (≈ 0.0263 µM); in the data set with Nakaseomyces glabratus [21], 0.12 µg/mL (≈ 0.105 µM). For the same compound, the MIC90 with Nakaseomyces glabratus [2] is 0.12 µg/mL (≈ 0.105 µM). For the same compound, the Activity is 17.6 mg/kg in the data set with Nakaseomyces glabratus [3]; >96 h with Candida albicans [8]; 9.19 mg/kg in the data set with Candida albicans [10]; 13 mg/kg in the data set with Candida albicans [11]; 15.3 mg/kg with Nakaseomyces glabratus [12]; 56 h in the data set with Candida albicans [16]. Besides, the Activity with Nakaseomyces glabratus [18] is 1.58 mg/kg. The log10cfu in the data set with Candida albicans [6] is 4.3; with Candida albicans [7], 3.5; in the data set with Candida albicans [9], 3.4; with Nakaseomyces glabratus [14], 1.82; with Nakaseomyces glabratus [17], 2.1. Further, the ED50 in the data set on Candida albicans [13] is 8.74 mg/kg. The half-life in data set [15] is 1440 min.

The values above are taken from ChEMBL document CHEMBL1153564 (Antimicrob Agents Chemother, 2008).
